Legend:
Type in all cases: functional
[1] = Growth inhibition of human HOP92 cells assessed as cell growth at 10^-6 M incubated for 48 hrs by sulforhodamine B assay; conditions: HOP-92, 48 h, read-out: Activity
[2] = Growth inhibition of human SF295 cells assessed as cell growth at 10^-4 M incubated for 48 hrs by sulforhodamine B assay; conditions: SF-295, 48 h, read-out: Activity
T47D = test: Growth inhibition of human T47D cells incubated for 48 hrs by sulforhodamine B assay
Outline: (§1)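 Cells were plated at 5,000–40,000 per well according to doubling time and preincubated 24 h at 37 °C in 5% CO2; time-zero plates were then TCA-fixed. Five concentrations (10-fold or ½-log dilutions, DMSO stock) were incubated 48 h. Cells were TCA-fixed, stained with 0.4% SRB and read at 515 nm. GI50 was taken where [(Ti−Tz)/(C−Tz)]×100 = 50.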

A498 = test: Growth inhibition of human A498 cells assessed as cell growth at 10^-5 M incubated for 48 hrs by sulforhodamine B assay; conditions: A498, 48 h, read-out: Activity
Outline: (§2)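 Five-dose assay: five concentrations from 10-fold or ½-log serial dilutions. Cells are plated at 5,000–40,000 per well according to doubling time, grown 24 h, then exposed 48 h at 37 °C, 5% CO₂. Fixed with cold 50% TCA (final addition) for 60 min at 4 °C and stained with 0.4% SRB in 1% acetic acid. Bound dye is solubilized in 10 mM Tris base and read at 515 nm. GI₅₀ is where [(Ti−Tz)/(C−Tz)]×100 = 50, with a time-zero plate as Tz.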

[3] = Growth inhibition of human BT549 cells assessed as cell growth at 10 uM incubated for 48 hrs by sulforhodamine B assay; conditions: BT-549, 48 h, read-out: Activity
Outline: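 One-dose screen at 10 µM final. Cells are plated at 5,000–40,000 per well according to doubling time and preincubated 24 h at 37 °C, 5% CO₂. Compound (DMSO stock diluted in medium with 50 µg/ml gentamicin) is then added for 48 h. Growth percent is read by sulforhodamine B staining, absorbance at 515 nm.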

[4] = Growth inhibition of human SW620 cells assessed as cell growth at 10 uM incubated for 48 hrs by sulforhodamine B assay; conditions: SW-620, 48 h, read-out: Activity
[5] = Growth inhibition of human HCT116 cells assessed as cell growth at 10^-5 M incubated for 48 hrs by sulforhodamine B assay; conditions: HCT-116, 48 h, read-out: Activity
Outline: (§3)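 Cells seeded at 5,000–40,000/well according to doubling time and preincubated 24 h at 37 °C, 5% CO2. Time-zero plates were TCA-fixed. DMSO concentrate was diluted in medium with 50 µg/ml gentamicin to give five concentrations (10-fold or ½ log steps), then exposed 48 h. Cells were TCA-fixed, stained with 0.4% SRB and read at 515 nm. Percent growth was taken against time-zero and control; GI50, TGI and LC50 derived.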

[6] = Growth inhibition of human MOLT4 cells assessed as cell growth at 10^-8 M incubated for 48 hrs by sulforhodamine B assay; conditions: MOLT-4, 48 h, read-out: Activity
[7] = Growth inhibition of human BT549 cells assessed as cell growth at 10^-7 M incubated for 48 hrs by sulforhodamine B assay; conditions: BT-549, 48 h, read-out: Activity; outline: as §2
[8] = Growth inhibition of human COLO205 cells incubated for 48 hrs by sulforhodamine B assay; conditions: COLO 205, 48 h; outline: as §3
[9] = Growth inhibition of human renal cancer cells incubated for 48 hrs by sulforhodamine B assay; conditions: Cancer cell lines
CCRF-CEM = test: Growth inhibition of human CCRF-CEM cells incubated for 48 hrs by sulforhodamine B assay
Outline: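 Leukemia line in the five-dose format: five concentrations from 10-fold or ½-log serial dilutions. Plated at 5,000–40,000 cells per well, preincubated 24 h, then compound added for 48 h at 37 °C, 5% CO₂. Sulforhodamine B absorbance read at 515 nm. Growth is computed against time-zero (Tz) and control (C) readings; GI₅₀ is where [(Ti−Tz)/(C−Tz)]×100 = 50.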

[10] = Growth inhibition of human HOP62 cells assessed as cell growth at 10^-5 M incubated for 48 hrs by sulforhodamine B assay; conditions: HOP-62, 48 h, read-out: Activity
[11] = Growth inhibition of human SW620 cells assessed as cell growth at 10^-8 M incubated for 48 hrs by sulforhodamine B assay; conditions: SW-620, 48 h, read-out: Activity
SN12C = test: Growth inhibition of human SN12C cells incubated for 48 hrs by sulforhodamine B assay; outline: as §1
NCI-H226 = test: Growth inhibition of human NCI-H226 cells assessed as cell growth at 10^-6 M incubated for 48 hrs by sulforhodamine B assay; conditions: NCI-H226, 48 h, read-out: Activity
NCI-H23 = test: Growth inhibition of human NCI-H23 cells incubated for 48 hrs by sulforhodamine B assay; conditions: NCI-H23, 48 h; outline: as §1
[12] = Growth inhibition of human OVCAR4 cells assessed as cell growth at 10^-7 M incubated for 48 hrs by sulforhodamine B assay; conditions: OVCAR-4, 48 h, read-out: Activity
786-0 = test: Growth inhibition of human 786-0 cells incubated for 48 hrs by sulforhodamine B assay; conditions: 786-0, 48 h; outline: as §2
KM12 [13] = test: Growth inhibition of human KM12 cells assessed as cell growth at 10^-4 M incubated for 48 hrs by sulforhodamine B assay; conditions: KM12, 48 h, read-out: Activity
[14] = Growth inhibition of human RXF393 cells assessed as cell growth at 10 uM incubated for 48 hrs by sulforhodamine B assay; conditions: RXF 393, 48 h, read-out: Activity
[15] = Growth inhibition of human Caki1 cells assessed as cell growth at 10^-4 M incubated for 48 hrs by sulforhodamine B assay; conditions: CAKI-1, 48 h, read-out: Activity; outline: as §3
KM12 [16] = test: Growth inhibition of human KM12 cells assessed as cell growth at 10^-5 M incubated for 48 hrs by sulforhodamine B assay; conditions: KM12, 48 h, read-out: Activity
[17] = read-out: LC50 (the source's name)
[18] = read-out: pLC50 (the source's name) (converted)

## c1ccc2[nH]c(-c3ccc(Nc4nc(N5CCCCC5)nc(N5CCOCC5)n4)cc3)nc2c1
[1]
  growth at 1 µM: 95%
[2]
  growth at 100 µM: -56%
T47D; read-out: GI50
  GI50: 1.96 µM
T47D; [17]
  CC50: > 100 µM
T47D; read-out: TGI
  TGI: 4.58 µM
T47D; read-out: pGI50 (converted)
  GI50: 1.95 µM
T47D; [18]
  CC50: > 100 µM
T47D; read-out: pTGI (converted)
  TGI: 4.57 µM
A498
  growth at 10 µM: -51%
[3]
  growth at 10 µM: 23.1%
[4]
  growth at 10 µM: 5.3%
[5]
  growth at 10 µM: -67%
[6]
  growth at 0.01 µM: 99%
[7]
  growth at 0.1 µM: 95%
[8]; read-out: GI50
  GI50: 1.86 µM
[8]; read-out: LC50
  LC50: 8.27 µM
[8]; read-out: TGI
  TGI: 3.92 µM
[8]; read-out: pGI50 (converted)
  GI50: 1.86 µM
[8]; read-out: pLC50 (converted)
  LC50: 8.32 µM
[8]; read-out: pTGI (converted)
  TGI: 3.89 µM
[9]
  GI50: 2.46 µM
  TGI: 11.8 µM
[9]; [17]
  CC50: 8.29 µM
CCRF-CEM; read-out: GI50
  GI50: 3.25 µM
CCRF-CEM; [17]
  CC50: > 100 µM
CCRF-CEM; read-out: TGI
  TGI: > 100 µM
CCRF-CEM; read-out: pGI50 (converted)
  GI50: 3.24 µM
CCRF-CEM; [18]
  CC50: > 100 µM
CCRF-CEM; read-out: pTGI (converted)
  TGI: > 100 µM
[10]
  growth at 10 µM: -52%
[11]
  growth at 0.01 µM: 97%
SN12C
  LC50 (50% lethal concentration): > 100 µM
SN12C; read-out: GI50
  GI50: 5.4 µM
SN12C; read-out: TGI
  TGI: 53.2 µM
SN12C; read-out: pGI50 (converted)
  GI50: 5.37 µM
SN12C; [18]
  CC50: > 100 µM
SN12C; read-out: pTGI (converted)
  TGI: 53.7 µM
NCI-H226
  growth at 1 µM: 89%
NCI-H23; read-out: GI50
  GI50: 3.05 µM
NCI-H23; [17]
  CC50: > 100 µM
NCI-H23; read-out: TGI
  TGI: 15.7 µM
NCI-H23; read-out: pGI50 (converted)
  GI50: 3.02 µM
NCI-H23; [18]
  CC50: > 100 µM
NCI-H23; read-out: pTGI (converted)
  TGI: 15.8 µM
[12]
  growth at 0.1 µM: 97%
786-0; read-out: GI50
  GI50: 1.54 µM
786-0; [17]
  CC50: 6.68 µM
786-0; read-out: TGI
  TGI: 3.21 µM
786-0; read-out: pGI50 (converted)
  GI50: 1.55 µM
786-0; [18]
  CC50: 6.61 µM
786-0; read-out: pTGI (converted)
  TGI: 3.24 µM
KM12 [13]
  growth at 100 µM: -40%
[14]
  growth at 10 µM: -56.1%
[15]
  growth at 100 µM: -32%
KM12 [16]
  growth at 10 µM: -2%

From ChEMBL document CHEMBL3808334, “Synthesis and in vitro evaluation of novel triazine analogues as anticancer agents and their interaction studies with bovine serum albumin” (Eur J Med Chem, 2016)
